Reference: ChEMBL document CHEMBL5331087, “Targeted AURKA degradation: Towards new therapeutic agents for neuroblastoma” (Eur J Med Chem, 2023)
Activity calls are given as the source filed them. The calls are words filed in the database; no cut-off is given here.

Columns and labels:
[1] = target: T1, Protein cereblon/Aurora kinase A (Homo sapiens) (UniProt O14965+Q96SW2); assay: PROTAC activity at AURKA/CRBN in human NGP cells assessed as AURKA degradation at 0.1 to 1000 nM measured for 24 hrs by Western blot analysis relative to control; format: cell-based; details: dose 0.1-1000 nM
How it was run: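 NGP cells were seeded at about 2×10^6 per flask, adhered for 48 h, and were then treated for 24 h with DMSO matched. Lysis was in RIPA with protease/phosphatase inhibitors. AURKA was quantified by capillary Simple Western with peak areas normalised to vinculin. Fold change is relative to DMSO (mean ± SD, n = 3).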

[2] = target: T1, Protein cereblon/Aurora kinase A (Homo sapiens); assay: PROTAC activity at AURKA/CRBN in human NGP cells assessed as reduction in AURKA level at 500 nM measured for 1 hr by Western blot analysis; format: cell-based; parameters: scale not given: the % may be the effect or the level left
How it was run: (§1)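 NGP cells were treated with 500 nM compound and harvested at 0, 1, 3, 6, 24, 48 and 72 h. RIPA lysates (35 µg) were run on 10% SDS-PAGE and blotted to nitrocellulose. AURKA and MYCN were probed with vinculin as loading control and quantified by densitometry. Values are percent remaining relative to the DMSO control at each timepoint (n = 3).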

[3] = target: T2, N-myc proto-oncogene protein (Homo sapiens) (UniProt P04198); assay: Induction of MYCN degradation in human NGP cells at 500 nM by Western blot analysis; format: cell-based; details: time <= 72.0 hrs; how it was run: as §1
T2 sequence (whole entry): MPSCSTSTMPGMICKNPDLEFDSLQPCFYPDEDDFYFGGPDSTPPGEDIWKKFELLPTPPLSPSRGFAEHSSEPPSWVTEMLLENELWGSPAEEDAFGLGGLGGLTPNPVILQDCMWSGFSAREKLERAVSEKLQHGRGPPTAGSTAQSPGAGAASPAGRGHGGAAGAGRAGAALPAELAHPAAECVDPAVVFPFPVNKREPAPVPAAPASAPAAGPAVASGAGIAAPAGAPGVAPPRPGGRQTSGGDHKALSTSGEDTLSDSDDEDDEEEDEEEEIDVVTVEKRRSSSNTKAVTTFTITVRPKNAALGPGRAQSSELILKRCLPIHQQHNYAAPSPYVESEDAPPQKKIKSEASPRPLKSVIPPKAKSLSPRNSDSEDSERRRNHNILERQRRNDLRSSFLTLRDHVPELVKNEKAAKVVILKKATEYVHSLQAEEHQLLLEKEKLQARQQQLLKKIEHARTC

[4] = target: T2, N-myc proto-oncogene protein (Homo sapiens); assay: Induction of MYCN degradation in human NGP cells at 500 nM measured for 72 hrs by Western blot analysis relative to control; format: cell-based; how it was run: as §1
[5] = Antiproliferative activity against human N206 cells assessed as reduction in cell viability incubated for 48 hrs relative to control; format: functional
[6] = Antiproliferative activity against human NGP cells assessed as reduction in cell viability incubated for 48 hrs; format: functional, cell-based
How it was run: (§2)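 Cells were grown in RPMI 1640 with 10% FCS and 2 mM L-glutamine. Seeding was 4500 cells/well for NGP, IMR-32 and N206, and 2100 cells/well for SK-N-AS, with adherence overnight. Compound was dispensed over a concentration range in triplicate. Confluence was imaged live for 48 h and normalised to the DMSO control. Absolute IC50 came from a four-parameter variable-slope fit (n = 4).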

IMR-32 [7] = assay: Antiproliferative activity against human IMR-32 cells assessed as reduction in cell viability incubated for 48 hrs; format: functional, cell-based; details: IMR-32, 48 h; how it was run: as §2
IMR-32 [8] = assay: Antiproliferative activity against human IMR-32 cells assessed as reduction in cell viability incubated for 48 hrs relative to control; format: functional
How it was run: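 Cells grown in RPMI 1640 with 10% fetal calf serum, 2 mM L-glutamine and penicillin/streptomycin at 37 °C, 5% CO2. Seeded at 4500 (IMR-32) or 2100 (SK-N-AS) cells/well in 384-well plates and left to adhere overnight. Concentration range dispensed in triplicate. Confluence tracked by IncuCyte live-cell imaging, and 48h values normalized to DMSO. Absolute IC50 taken from a four-parameter variable-slope fit (n = 4).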

[9] = target: T1, Protein cereblon/Aurora kinase A (Homo sapiens); assay: PROTAC activity at AURKA/CRBN in human NGP cells assessed as increase in pRPA32 level at 10 to 1000 nM measured for 24 hrs by immunoblotting analysis; format: cell-based; details: dose 10-1000 nM
[10] = Growth inhibition of patient derived NB059 Neuroblastoma organoid assessed as reduction in viability incubated for […] by CellTiter Glo 3D assay relative to control; format: functional; details: Homo sapiens
[11] = Growth inhibition of patient derived 000GKX Neuroblastoma organoid assessed as reduction in viability incubated for […] by CellTiter Glo 3D assay relative to control; format: functional; details: Homo sapiens
[12] = target: T1, Protein cereblon/Aurora kinase A (Homo sapiens); assay: PROTAC activity at AURKA/CRBN in human NGP cells assessed as AURKA degradation at 100 nM measured for 3 hrs by shotgun proteome profiling relative to control

T1 sequence (O14965 whole entry, looked up): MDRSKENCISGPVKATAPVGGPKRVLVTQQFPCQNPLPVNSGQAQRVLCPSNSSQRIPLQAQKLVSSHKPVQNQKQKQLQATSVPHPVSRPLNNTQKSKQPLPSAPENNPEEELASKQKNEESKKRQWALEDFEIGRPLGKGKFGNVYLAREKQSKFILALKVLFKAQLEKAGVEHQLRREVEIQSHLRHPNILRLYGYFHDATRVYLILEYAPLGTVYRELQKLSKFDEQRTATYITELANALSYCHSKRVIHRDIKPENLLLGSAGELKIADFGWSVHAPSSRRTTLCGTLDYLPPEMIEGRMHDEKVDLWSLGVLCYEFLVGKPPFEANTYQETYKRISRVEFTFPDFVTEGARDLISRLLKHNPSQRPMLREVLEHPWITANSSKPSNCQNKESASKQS
T1 sequence (Q96SW2 whole entry, looked up): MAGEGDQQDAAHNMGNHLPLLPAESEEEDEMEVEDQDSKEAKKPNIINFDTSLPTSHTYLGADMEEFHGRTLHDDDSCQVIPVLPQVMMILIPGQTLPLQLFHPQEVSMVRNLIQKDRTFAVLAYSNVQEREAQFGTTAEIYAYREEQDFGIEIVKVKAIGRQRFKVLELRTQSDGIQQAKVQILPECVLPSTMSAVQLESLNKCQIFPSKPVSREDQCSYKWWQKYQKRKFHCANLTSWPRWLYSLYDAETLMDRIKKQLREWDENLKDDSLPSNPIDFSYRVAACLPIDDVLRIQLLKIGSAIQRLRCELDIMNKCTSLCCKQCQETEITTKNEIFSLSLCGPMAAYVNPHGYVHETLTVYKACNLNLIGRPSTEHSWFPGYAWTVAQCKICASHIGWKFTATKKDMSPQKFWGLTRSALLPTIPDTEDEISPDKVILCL

Emax [1]: 89%
Activity [2]: 7%
Activity [3]: Dose-Dependent Effect
Activity [4]: 73%
Activity [9]: Active
Activity [12]: Active
SMILES: O=C1CCC(N2C(=O)c3cccc(OCCOCCOCCOCCNC(=O)[C@]4(Cc5cccc(Nc6nccs6)n5)CC[C@@H](Oc5cccc(Cl)c5F)CC4)c3C2=O)C(=O)N1 (some centres not stated)
Emax [5]: 53.5%
IC50 [6]: 31.9 nM
IC50 (IMR-32 [7]): 21.5 nM
Emax (IMR-32 [8]): 14.1%
Emax [10]: 80.2%
Emax [11]: 38.2%
